Test results as given in ChEMBL document CHEMBL2417357, “Synthesis and antiprotozoal activities of benzyl phenyl ether diamidine derivatives” (Eur J Med Chem, 2013).
Calls of active or inactive are those of the source. The calls are words filed in the database; no cut-off is given here.

System: Trypanosoma brucei rhodesiense
Test: Antitrypanosomal activity against Trypanosoma brucei rhodesiense STIB900 infected in NMRI mouse assessed as cured animal at 5 mg/kg, ip administered for 4 days
Type: functional, organism-based
Set-up: dose 5 mg/kg
Conditions: not given
Outline: (§1)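 Acute model in female NMRI mice infected with T. b. rhodesiense STIB900. Single daily doses given for four days, intraperitoneally or orally. Mice surviving 60 days post-infection without parasitaemia relapse counted as cured; result reported as cured/infected out of 4 mice per group, with mean survival in days.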

Row | SMILES | Activity
1 | N=C(N)c1ccc(COc2c(Cl)cc(C(=N)N)cc2Cl)cc1 | inactive
2 | COc1cc(C(=N)N)cc(OC)c1OCc1ccc(C(=N)N)cc1.Cl.Cl | inactive

System: Plasmodium falciparum
Test: Antiplasmodial activity against chloroquine-resistant Plasmodium falciparum K1
Type: functional, organism-based
Conditions: not given
Outline: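 Chloroquine-resistant K1 strain tested in vitro. IC50 is the average of duplicate determinations.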

Row | SMILES | IC50 [µM]
3 | N=C(N)c1ccc(COc2c(Cl)cc(C(=N)N)cc2Cl)cc1 | 0.014
4 | CO/N=C(\N)c1cccc(COc2ccc(/C(N)=N/OC)cc2Cl)c1.Cl.Cl.Cl | > 10.2
5 | Cl.Cl.N/C(=N\O)c1cccc(COc2c(I)cc(/C(N)=N/O)cc2I)c1 | 7.38
6 | COc1cc(/C(N)=N/O)cc(I)c1OCc1cccc(/C(N)=N/O)c1.Cl.Cl | > 9.45
7 | COc1cc(C(=N)N)cc(OC)c1OCc1ccc(C(=N)N)cc1.Cl.Cl | 0.177
8 | Cl.Cl.N/C(=N\O)c1ccc(COc2ccc(/C(N)=N/O)cc2Br)cc1 | > 11.1
9 | CO/N=C(\N)c1ccc(COc2c(OC)cc(/C(N)=N/OC)cc2OC)cc1.Cl.Cl | > 10.6
10 | CO/N=C(\N)c1cccc(COc2c(Cl)cc(/C(N)=N/OC)cc2Cl)c1.Cl.Cl.Cl.Cl | 5.91
11 | CO/N=C(\N)c1cccc(COc2c(OC)cc(/C(N)=N/OC)cc2OC)c1.Cl.Cl | > 10.4

System: L6
Test: Cytotoxicity against rat L6 cells after 72 hrs by Alamar blue assay
Type: cell-based
Conditions: L6, 72 h
Outline: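 Rat L6 myoblast cells; cytotoxic IC50 taken as the average of duplicate determinations.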

Row | SMILES | IC50 [µM]
12 | N=C(N)c1ccc(COc2c(Cl)cc(C(=N)N)cc2Cl)cc1 | 28.5
13 | CO/N=C(\N)c1cccc(COc2ccc(/C(N)=N/OC)cc2Cl)c1.Cl.Cl.Cl | 89.6
14 | Cl.Cl.N/C(=N\O)c1cccc(COc2c(I)cc(/C(N)=N/O)cc2I)c1 | 15.8
15 | COc1cc(/C(N)=N/O)cc(I)c1OCc1cccc(/C(N)=N/O)c1.Cl.Cl | 32.1
16 | COc1cc(C(=N)N)cc(OC)c1OCc1ccc(C(=N)N)cc1.Cl.Cl | 209
17 | Cl.Cl.N/C(=N\O)c1ccc(COc2ccc(/C(N)=N/O)cc2Br)cc1 | 6.6
18 | CO/N=C(\N)c1ccc(COc2c(OC)cc(/C(N)=N/OC)cc2OC)cc1.Cl.Cl | > 190
19 | CO/N=C(\N)c1cccc(COc2c(Cl)cc(/C(N)=N/OC)cc2Cl)c1.Cl.Cl.Cl.Cl | 108
20 | CO/N=C(\N)c1cccc(COc2c(OC)cc(/C(N)=N/OC)cc2OC)c1.Cl.Cl | > 188

System: not listed separately
Test: Selectivity index, ratio of IC50 for rat L6 cells to IC50 for amastigotes of Leishmania donovani
Type: toxicity, cell-based
Conditions: read-out: Ratio IC50
Outline: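 SI = IC50 in rat L6 myoblasts / IC50 against L. donovani MHOM/SD/62/IS-CL2D axenic amastigotes. The amastigote IC50 is the average of at least two determinations; the L6 IC50 is the average of duplicates.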

Row | SMILES | selectivity ratio
21 | N=C(N)c1ccc(COc2c(Cl)cc(C(=N)N)cc2Cl)cc1 | 4
22 | CO/N=C(\N)c1cccc(COc2ccc(/C(N)=N/OC)cc2Cl)c1.Cl.Cl.Cl | < 1
23 | Cl.Cl.N/C(=N\O)c1cccc(COc2c(I)cc(/C(N)=N/O)cc2I)c1 | 2
24 | COc1cc(/C(N)=N/O)cc(I)c1OCc1cccc(/C(N)=N/O)c1.Cl.Cl | < 1
25 | COc1cc(C(=N)N)cc(OC)c1OCc1ccc(C(=N)N)cc1.Cl.Cl | < 2
26 | Cl.Cl.N/C(=N\O)c1ccc(COc2ccc(/C(N)=N/O)cc2Br)cc1 | < 1
27 | CO/N=C(\N)c1ccc(COc2c(OC)cc(/C(N)=N/OC)cc2OC)cc1.Cl.Cl | > 2
28 | CO/N=C(\N)c1cccc(COc2c(Cl)cc(/C(N)=N/OC)cc2Cl)c1.Cl.Cl.Cl.Cl | < 2
29 | CO/N=C(\N)c1cccc(COc2c(OC)cc(/C(N)=N/OC)cc2OC)c1.Cl.Cl | < 2

System: not listed separately
Test: Selectivity index, ratio of IC50 for rat L6 cells to IC50 for chloroquine-resistant Plasmodium falciparum K1
Type: toxicity, cell-based
Conditions: read-out: Ratio IC50
Outline: (§2)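 SI = IC50 in rat L6 myoblasts / IC50 against the parasite (T. b. rhodesiense STIB900 or P. falciparum K1). Each IC50 is the average of duplicate determinations.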

Row | SMILES | selectivity ratio
30 | N=C(N)c1ccc(COc2c(Cl)cc(C(=N)N)cc2Cl)cc1 | 2020
31 | CO/N=C(\N)c1cccc(COc2ccc(/C(N)=N/OC)cc2Cl)c1.Cl.Cl.Cl | < 9
32 | Cl.Cl.N/C(=N\O)c1cccc(COc2c(I)cc(/C(N)=N/O)cc2I)c1 | 2.14
33 | COc1cc(/C(N)=N/O)cc(I)c1OCc1cccc(/C(N)=N/O)c1.Cl.Cl | < 3
34 | COc1cc(C(=N)N)cc(OC)c1OCc1ccc(C(=N)N)cc1.Cl.Cl | 1180
35 | Cl.Cl.N/C(=N\O)c1ccc(COc2ccc(/C(N)=N/O)cc2Br)cc1 | < 1
36 | CO/N=C(\N)c1cccc(COc2c(Cl)cc(/C(N)=N/OC)cc2Cl)c1.Cl.Cl.Cl.Cl | 18

System: Leishmania donovani
Test: Antileishmanial activity against amastigotes of Leishmania donovani MHOM/SD/62/IS-CL2D
Type: functional, organism-based
Conditions: not given
Outline: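 Axenic amastigotes of L. donovani MHOM/SD/62/IS-CL2D; IC50 taken as the average of at least two determinations.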

Row | SMILES | IC50 [µM]
37 | N=C(N)c1ccc(COc2c(Cl)cc(C(=N)N)cc2Cl)cc1 | 6.4
38 | CO/N=C(\N)c1cccc(COc2ccc(/C(N)=N/OC)cc2Cl)c1.Cl.Cl.Cl | > 100
39 | Cl.Cl.N/C(=N\O)c1cccc(COc2c(I)cc(/C(N)=N/O)cc2I)c1 | 6.63
40 | COc1cc(/C(N)=N/O)cc(I)c1OCc1cccc(/C(N)=N/O)c1.Cl.Cl | > 94.5
41 | COc1cc(C(=N)N)cc(OC)c1OCc1ccc(C(=N)N)cc1.Cl.Cl | > 100
42 | Cl.Cl.N/C(=N\O)c1ccc(COc2ccc(/C(N)=N/O)cc2Br)cc1 | > 100
43 | CO/N=C(\N)c1ccc(COc2c(OC)cc(/C(N)=N/OC)cc2OC)cc1.Cl.Cl | 100
44 | CO/N=C(\N)c1cccc(COc2c(Cl)cc(/C(N)=N/OC)cc2Cl)c1.Cl.Cl.Cl.Cl | > 50
45 | CO/N=C(\N)c1cccc(COc2c(OC)cc(/C(N)=N/OC)cc2OC)c1.Cl.Cl | > 100

System: Trypanosoma brucei rhodesiense
Test: Antitrypanosomal activity against Trypanosoma brucei rhodesiense STIB900 infected in NMRI mouse assessed as cured animal at 25 mg/kg, po administered for 4 days
Type: functional, organism-based
Set-up: dose 25 mg/kg
Conditions: not given
Outline: as §1

Row | SMILES | Activity
46 | CO/N=C(\N)c1cccc(COc2ccc(/C(N)=N/OC)cc2Cl)c1.Cl.Cl.Cl | inactive
47 | Cl.Cl.N/C(=N\O)c1cccc(COc2c(I)cc(/C(N)=N/O)cc2I)c1 | inactive
48 | COc1cc(/C(N)=N/O)cc(I)c1OCc1cccc(/C(N)=N/O)c1.Cl.Cl | inactive
49 | Cl.Cl.N/C(=N\O)c1ccc(COc2ccc(/C(N)=N/O)cc2Br)cc1 | inactive
50 | CO/N=C(\N)c1ccc(COc2c(OC)cc(/C(N)=N/OC)cc2OC)cc1.Cl.Cl | inactive
51 | CO/N=C(\N)c1cccc(COc2c(Cl)cc(/C(N)=N/OC)cc2Cl)c1.Cl.Cl.Cl.Cl | inactive
52 | CO/N=C(\N)c1cccc(COc2c(OC)cc(/C(N)=N/OC)cc2OC)c1.Cl.Cl | inactive

System: not listed separately
Test: Selectivity index, ratio of IC50 for rat L6 cells to IC50 for Trypanosoma brucei rhodesiense STIB900
Type: toxicity, cell-based
Conditions: read-out: Ratio IC50
Outline: as §2

Row | SMILES | selectivity ratio
53 | N=C(N)c1ccc(COc2c(Cl)cc(C(=N)N)cc2Cl)cc1 | 1170
54 | CO/N=C(\N)c1cccc(COc2ccc(/C(N)=N/OC)cc2Cl)c1.Cl.Cl.Cl | 3
55 | Cl.Cl.N/C(=N\O)c1cccc(COc2c(I)cc(/C(N)=N/O)cc2I)c1 | 1
56 | COc1cc(/C(N)=N/O)cc(I)c1OCc1cccc(/C(N)=N/O)c1.Cl.Cl | < 1
57 | COc1cc(C(=N)N)cc(OC)c1OCc1ccc(C(=N)N)cc1.Cl.Cl | 1910
58 | Cl.Cl.N/C(=N\O)c1ccc(COc2ccc(/C(N)=N/O)cc2Br)cc1 | < 1
59 | CO/N=C(\N)c1ccc(COc2c(OC)cc(/C(N)=N/OC)cc2OC)cc1.Cl.Cl | > 1
60 | CO/N=C(\N)c1cccc(COc2c(Cl)cc(/C(N)=N/OC)cc2Cl)c1.Cl.Cl.Cl.Cl | 2
61 | CO/N=C(\N)c1cccc(COc2c(OC)cc(/C(N)=N/OC)cc2OC)c1.Cl.Cl | > 1

System: Trypanosoma brucei rhodesiense
Test: Antitrypanosomal activity against Trypanosoma brucei rhodesiense STIB900 infected in NMRI mouse assessed as mean survival days at 5 mg/kg, ip administered for 4 days
Type: functional
Conditions: route intraperitoneal
Outline: (§3)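 Female NMRI mice, acute infection model with T. b. rhodesiense STIB900. Compound given as a single daily dose for four days, intraperitoneally or orally. Cure means survival to 60 days post-infection without parasitaemia relapse. Mean survival recorded in days.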

Row | SMILES | MSD [days]
62 | N=C(N)c1ccc(COc2c(Cl)cc(C(=N)N)cc2Cl)cc1 | 30.25
63 | COc1cc(C(=N)N)cc(OC)c1OCc1ccc(C(=N)N)cc1.Cl.Cl | 15

System: Trypanosoma brucei rhodesiense
Test: Antitrypanosomal activity against Trypanosoma brucei rhodesiense STIB900 infected in NMRI mouse assessed as mean survival days at 25 mg/kg, po administered for 4 days
Type: functional
Conditions: not given
Outline: as §3

Row | SMILES | MSD [days]
64 | CO/N=C(\N)c1cccc(COc2ccc(/C(N)=N/OC)cc2Cl)c1.Cl.Cl.Cl | 29.25
65 | Cl.Cl.N/C(=N\O)c1cccc(COc2c(I)cc(/C(N)=N/O)cc2I)c1 | 5.75
66 | COc1cc(/C(N)=N/O)cc(I)c1OCc1cccc(/C(N)=N/O)c1.Cl.Cl | 20.5
67 | Cl.Cl.N/C(=N\O)c1ccc(COc2ccc(/C(N)=N/O)cc2Br)cc1 | 28.75
68 | CO/N=C(\N)c1ccc(COc2c(OC)cc(/C(N)=N/OC)cc2OC)cc1.Cl.Cl | 11.75
69 | CO/N=C(\N)c1cccc(COc2c(Cl)cc(/C(N)=N/OC)cc2Cl)c1.Cl.Cl.Cl.Cl | 21.75
70 | CO/N=C(\N)c1cccc(COc2c(OC)cc(/C(N)=N/OC)cc2OC)c1.Cl.Cl | 15

System: Trypanosoma brucei rhodesiense
Test: Antitrypanosomal activity against Trypanosoma brucei rhodesiense STIB900 after 72 hrs by Alamar blue assay
Type: functional, organism-based
Conditions: STIB900, 72 h

Row | SMILES | IC50 [µM]
71 | N=C(N)c1ccc(COc2c(Cl)cc(C(=N)N)cc2Cl)cc1 | 0.024
72 | CO/N=C(\N)c1cccc(COc2ccc(/C(N)=N/OC)cc2Cl)c1.Cl.Cl.Cl | 26.1
73 | Cl.Cl.N/C(=N\O)c1cccc(COc2c(I)cc(/C(N)=N/O)cc2I)c1 | 13.6
74 | COc1cc(/C(N)=N/O)cc(I)c1OCc1cccc(/C(N)=N/O)c1.Cl.Cl | 38.7
75 | COc1cc(C(=N)N)cc(OC)c1OCc1ccc(C(=N)N)cc1.Cl.Cl | 0.11
76 | Cl.Cl.N/C(=N\O)c1ccc(COc2ccc(/C(N)=N/O)cc2Br)cc1 | 24
77 | CO/N=C(\N)c1ccc(COc2c(OC)cc(/C(N)=N/OC)cc2OC)cc1.Cl.Cl | 129
78 | CO/N=C(\N)c1cccc(COc2c(Cl)cc(/C(N)=N/OC)cc2Cl)c1.Cl.Cl.Cl.Cl | 60.1
79 | CO/N=C(\N)c1cccc(COc2c(OC)cc(/C(N)=N/OC)cc2OC)c1.Cl.Cl | 109
